Active and inactive are the calls of the source. The calls are words filed in the database; no cut-off is given here.

Consider two molecules from ChEMBL document CHEMBL1142229, “Docosahexaenoic acid alters bilayer elastic properties” (Proc Natl Acad Sci U S A, 2007).

Data set [1] in a line: Activity at gramicidin channel 13 assessed as increase in single channel current at 10 uM in presence of cholesterol. Summed up:
(§1)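 Planar bilayers of DC18:1PC (20 mg/ml in n-decane) across a ≈1.6 mm hole in a Teflon partition, in 1 M NaCl, 10 mM Hepes, pH 7.0. Opposite-helix-sense gA analogue pairs, gA(13) and AgA(15). Fatty acid added to both sides from ethanolic stock with NaOH and BHT, stirred 5 min, equilibrated 10 min. Single-channel currents and lifetimes recorded before and after addition. Where stated, cholesterol:DC18:1PC molar ratio 1:1.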

The nature of data set [2]: Partition coefficient (x10-4) across dioleoylphosphatidylcholine bilayer. The conditions noted are these: lipid bilayer/electrolyte. In kind it is ADME. Summed up: (§2)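 Lipid/electrolyte partition coefficient measured with ADIFAB (0.2 μM) in 1 M NaCl, 10 mM Hepes, pH 7.0 at 25 ± 1°C. Extruded vesicles at ≈100 μM phospholipid; total fatty acid raised stepwise over 3–30 μM, 3–5 min equilibration per step. Emission read at 432 and 505 nm (excitation 386 nm), corrected for cuvette binding. Kp from free vs total FA and Vm/Va; triplicate, averaged over concentrations.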

A short description of data set [3]: Partition coefficient (x10-4) across dieicosenoyl-phosphatidylcholine bilayer. The data set is classed as ADME. The conditions noted are these: lipid bilayer/electrolyte. The procedure, abridged:
as §2

The nature of data set [4]: Activity at gramicidin A negative channel 15 assessed as increase in single channel current. The procedure, abridged: as §1
A short description of data set [5]: Activity at gramicidin channel 13 assessed as increase in single channel current at 10 uM. Summed up:
as §1

Data set [6] can be described thus: Partition coefficient (x10-4) across dioleoylphosphatidylcholine bilayer in presence of cholesterol. In kind it is ADME. To be noted: lipid bilayer/electrolyte. The procedure, abridged: as §2
The nature of data set [7]: Effect on gramicidin channel 13 activity. The procedure, abridged:
as §1

The nature of data set [8]: Activity at gramicidin channel 13 assessed as increase in single channel current. Summed up:
as §1

In the case of `CC/C=C\C/C=C\C/C=C\C/C=C\C/C=C\C/C=C\CCC(=O)O` [DOCONEXENT], the Activity in data set [1] stood at 65%; in data set [5], 15%. Moreover, the Partition coefficient in data set [2] was 20; in data set [3], 20; in data set [6], 19. For the same molecule, the result in data set [4], in data set [7] and in data set [8] was Active.
For `CCCCCCCC/C=C\CCCCCCCC(=O)O` [OLEIC ACID], the Activity in data set [1] was 15%; in data set [5] it was 5%. In addition, the Partition coefficient was 254 in data set [2] and 246 in data set [3]. Besides, the result in data set [4], in data set [7] and in data set [8] was inactive.
